A word on the T/C: it is the ratio of treated to control. What is called inhibition is the drop in the measured response relative to a control, in per cent. High values mean strong suppression, low ones little suppression.

The source of these data is ChEMBL document CHEMBL1122873, “Acetoxy-substituted 1,1,2-triphenylbut-1-enes with antiestrogenic and mammary tumor inhibiting properties” (1985).

In experiment [1] the test system is Mus musculus. The experiment in a line: In vivo inhibition of hormone-dependent MXT mammary tumor in BDF1 mouse at 11.3 mg/kg dose. The format is functional. Summed up: (§1)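 Transplantable hormone-dependent MXT tumor pieces (1 per animal) were implanted in BDF1 mice, then randomized into groups of 10. Dosing was sc three times weekly (Mon/Wed/Fri) in olive oil (0.1 mL/mouse) from day 1 after transplantation for 6 weeks, at equimolar doses. Read-out is tumor weight T/C % versus solvent control (mean of 10); significance α ≤ 0.05.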

In experiment [2] the target is T1, Estrogen receptor (Mus musculus) (UniProt O08537+P19785). As to the kind of experiment: Antiestrogenic activity in immature mouse Uterine weight test at 1 ug dose. Format: functional. The method, boiled down: (§2)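 Antiestrogenic read-out is inhibition of estrone-stimulated uterine growth, given as % inhibition. Immature female NMRI mice (10–12 g, 20 days old, 10 per group) received the compound sc daily for 3 days in 0.1 mL olive oil. Uteri were taken 24 h after the last dose, Bouin-fixed, dried and weighed.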

For experiment [3], the target named is T1, Estrogen receptor (Mus musculus). As to the kind of experiment: Estrogenic activity in immature mouse using Uterine weight test at 1 ug dose. Format: functional. The method, boiled down:
(§3)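 Immature female NMRI mice (10–12 g, 20 days old at start, 10 per group) got the compound sc daily for 3 consecutive days in 0.1 mL olive oil. Uteri were removed 24 h after the last injection, fixed in Bouin's solution, dried and weighed. Uterine growth stimulation is the estrogenic read-out.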

For experiment [4] the target is unchanged. As to the kind of experiment: Estrogenic activity in immature mouse using Uterine weight test at 10 ug dose. The format is functional. Summed up:
as §3

Experiment [5] concerns Mus musculus. As to the kind of experiment: In vivo inhibition of hormone-dependent MXT mammary tumor in BDF1 mouse at 8.0 mg/kg dose. The format is functional. Summed up:
as §1

For experiment [6], the target named is T1, Estrogen receptor (Mus musculus). The experiment in a line: Estrogenic activity in immature mouse using Uterine weight test at 25 ug dose. Format: functional. The method, boiled down:
as §3

Experiment [7] shares this target. As to the kind of experiment: Estrogenic activity in immature mouse using Uterine weight test at 5 ug dose. The format is functional. Summed up:
as §3

Experiment [8] has the same target. The experiment in a line: Antiestrogenic activity in immature mouse Uterine weight test at 5 ug dose. Format: functional. The method, boiled down:
as §2

For experiment [9] the target is unchanged. The experiment in a line: In vivo uterotrophic effect in hormone-dependent MXT mammary tumor bearing BDF1 mice at 8.0 mg/kg dose. Format: functional, organism-based. Also on record: dose 8 mg/kg. Summed up:
(§4)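 Uterotrophic effect was measured in the same MXT tumor-bearing BDF1 mice (groups of 10). They were dosed sc three times weekly in olive oil (0.1 mL/mouse) for 6 weeks from day 1 after transplantation. Read-out is T/C % of uterotrophic effect versus solvent control after 6 weeks (mean of 10); significance α ≤ 0.05.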

Experiment [10] shares this target. As to the kind of experiment: Antiestrogenic activity in immature mouse Uterine weight test at 100 ug dose. Format: functional. The method, boiled down: as §2
The target of experiment [11] is T2, Estrogen receptor (Bos taurus) (UniProt Q9XSB5+P49884). The experiment in a line: Relative displacement of [3H]estradiol from calf uterine estrogen receptor. The format is protein assay. The method, boiled down:
(§5)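 Calf uterine cytosol was incubated with 1×10⁻⁹ M [³H]estradiol and five or six competitor concentrations for 16 h at 4 °C. Dextran-coated charcoal removed unbound ligand (90 min, 4 °C), and supernatant radioactivity was counted. The 50% displacement concentration was read from a semilog plot. RBA = [E2]/[I] × 100.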
(Loss of bound radioactivity is the signal in a displacement assay; it reports binding, not function.)

The target of experiment [12] is T1, Estrogen receptor (Mus musculus). The experiment in a line: Estrogenic activity in immature mouse using Uterine weight test at 250 ug dose. Format: functional. The method, boiled down: as §3
The target is the same in experiment [13]. The experiment in a line: Antiestrogenic activity in immature mouse Uterine weight test at 25 ug dose. The format is functional. The method, boiled down:
as §2

The target is the same in experiment [14]. As to the kind of experiment: In vivo uterotrophic effect in hormone-dependent MXT mammary tumor bearing BDF1 mice at 12 mg/kg dose. The format is functional, organism-based. More on the design: dose 12 mg/kg. Summed up: as §4
The subject of experiment [15] is Mus musculus. The experiment in a line: In vivo inhibition of hormone-dependent MXT mammary tumor in BDF1 mouse at 12 mg/kg dose. Format: functional. Summed up: as §1
In experiment [16] the target is T1, Estrogen receptor (Mus musculus). The experiment in a line: Estrogenic activity in immature mouse using Uterine weight test at 50 ug dose. The format is functional. The method, boiled down:
as §3

Experiment [17] concerns Mus musculus. As to the kind of experiment: In vivo inhibition of hormone-dependent MXT mammary tumor in BDF1 mouse at 5.4 mg/kg dose. The format is functional. The method, boiled down: as §1
For experiment [18], the target named is T1, Estrogen receptor (Mus musculus). The experiment in a line: Estrogenic activity in immature mouse using Uterine weight test at 0.5 ug dose. The format is functional. Summed up: as §3
For experiment [19] the target is unchanged. As to the kind of experiment: Antiestrogenic activity in immature mouse Uterine weight test at 25 ug dose.
The target in experiment [20] is T2, Estrogen receptor (Bos taurus). As to the kind of experiment: Tested in vitro for its binding affinity against Estrogen receptor. The format is protein assay. The method, boiled down:
as §5

T1 sequence (O08537 whole entry, looked up): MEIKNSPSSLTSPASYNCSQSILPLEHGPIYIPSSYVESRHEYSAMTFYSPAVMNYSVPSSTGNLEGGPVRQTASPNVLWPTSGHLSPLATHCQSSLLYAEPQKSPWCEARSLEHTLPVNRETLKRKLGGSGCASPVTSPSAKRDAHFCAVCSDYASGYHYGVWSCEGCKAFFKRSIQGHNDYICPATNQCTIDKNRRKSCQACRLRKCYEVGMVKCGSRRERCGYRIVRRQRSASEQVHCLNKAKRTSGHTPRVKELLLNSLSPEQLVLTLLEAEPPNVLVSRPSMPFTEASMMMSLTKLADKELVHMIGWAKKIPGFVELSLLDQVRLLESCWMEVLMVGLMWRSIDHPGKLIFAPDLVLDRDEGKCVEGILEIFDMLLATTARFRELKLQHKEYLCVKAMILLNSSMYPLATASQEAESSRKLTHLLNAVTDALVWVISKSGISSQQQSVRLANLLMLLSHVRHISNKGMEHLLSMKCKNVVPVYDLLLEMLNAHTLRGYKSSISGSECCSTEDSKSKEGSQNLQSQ
T1 sequence (P19785 whole entry, looked up): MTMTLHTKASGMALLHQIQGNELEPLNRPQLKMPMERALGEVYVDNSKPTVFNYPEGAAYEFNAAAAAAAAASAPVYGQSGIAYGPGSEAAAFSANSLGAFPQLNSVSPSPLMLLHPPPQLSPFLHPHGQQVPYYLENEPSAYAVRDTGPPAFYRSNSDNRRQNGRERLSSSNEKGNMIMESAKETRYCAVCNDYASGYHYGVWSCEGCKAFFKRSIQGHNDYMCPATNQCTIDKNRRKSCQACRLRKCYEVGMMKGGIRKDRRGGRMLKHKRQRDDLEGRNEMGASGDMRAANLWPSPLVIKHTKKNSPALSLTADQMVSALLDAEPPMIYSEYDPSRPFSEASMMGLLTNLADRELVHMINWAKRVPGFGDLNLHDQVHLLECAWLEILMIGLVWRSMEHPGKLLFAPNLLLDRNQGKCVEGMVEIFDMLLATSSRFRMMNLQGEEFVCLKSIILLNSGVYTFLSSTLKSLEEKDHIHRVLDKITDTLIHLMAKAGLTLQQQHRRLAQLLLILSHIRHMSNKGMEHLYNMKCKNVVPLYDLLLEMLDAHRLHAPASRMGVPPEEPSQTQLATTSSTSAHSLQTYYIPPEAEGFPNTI

As to `CC/C(=C(\c1ccccc1)c1ccc(OCCN(C)C)cc1)c1ccccc1.O=C(O)CC(O)(CC(=O)O)C(=O)O` [TAMOXIFEN CITRATE], in the experiment with Mus musculus [1], the T/C is listed as 4%.

Take `CCC(=C(c1ccc(OC(C)=O)cc1)c1ccc(OC(C)=O)cc1)c1ccccc1`: the inhibition in experiment [2] and in experiment [8] was 0% each time. Also, the Estrogenic effect is 37 in [3], 85 in [4], 98 in [6] and 72 in experiment [7]. Further, the T/C in the experiment with Mus musculus [5] was determined as 7%; in [9], 110%.

With `CC/C(=C(/c1ccc(OC(C)=O)cc1)c1cccc(OC(C)=O)c1)c1ccccc1`, the inhibition is 9% in experiment [10], 33% in experiment [13] and 28% in experiment [8]. Further, in [11], the RBA is 3.5%. Further, the Estrogenic effect turned out to be 8 in experiment [3], 66 in experiment [12], 15 in [7] and 66 in experiment [16]. In addition, the results for the T/C (in [14]; with Mus musculus [15]) were 110% and 8%, respectively.

Turning to `CC/C(=C(\c1ccccc1)c1cccc(OC(C)=O)c1)c1ccc(OC(C)=O)cc1`, the inhibition in experiment [10] stood at 9%; in experiment [13], 16%; in experiment [8], 45%. For the same molecule, in experiment [11], the RBA amounted to 1.8%. Also, the Estrogenic effect in experiment [3] amounted to 0; in [7], 18; in [16], 61. The T/C in the experiment with Mus musculus [5] is 62%; in experiment [9], 96%.

Molecule `CC/C(=C(/CC)c1ccc(O)cc1)c1ccc(O)cc1` [DIETHYLSTILBESTROL] yielded a T/C in the experiment on Mus musculus [17] of 3%.

Take `CC/C(=C(/c1ccccc1)c1ccc(OC(C)=O)cc1)c1cccc(OC(C)=O)c1`: the RBA in [11] was determined as 11.1%. Besides, the Estrogenic effect is 124 in [18], 114 in experiment [3] and 81 in experiment [7]. The results for the T/C (with Mus musculus [5]; in experiment [9]) were 1% and 205%, respectively.

As to `CC/C(=C(\c1ccccc1)c1ccc(OC(C)=O)cc1)c1cccc(OC(C)=O)c1`, the inhibition in [19], in experiment [13] and in [8] was 0% each time. For the same molecule, the T/C in the experiment with Mus musculus [5] turned out to be 7%; in [9], 193%. For the same molecule, the relative binding affinity (RBA) in experiment [20] amounted to 6.1. The Estrogenic effect in experiment [7] came to 94.

Regarding `CC/C(=C(\c1ccc(OC(C)=O)cc1)c1cccc(OC(C)=O)c1)c1ccccc1`, the inhibition in experiment [10] came out at 3%; in [13], 32%; in [8], 41%. Further, the RBA in experiment [11] was found to be 8.7%. The Estrogenic effect was 23 in [3], 85 in experiment [12], 35 in experiment [7] and 73 in experiment [16]. Moreover, the T/C in the experiment on Mus musculus [5] was found to be 25%; in experiment [9] it was 116%.

`CC/C(=C(/c1ccccc1)c1cccc(OC(C)=O)c1)c1ccc(OC(C)=O)cc1` displayed an RBA in experiment [11] of 4.2%. In addition, the inhibition in experiment [2] came out at 12%; in experiment [13], 0%; in experiment [8] it was 0%. In addition, the Estrogenic effect was 18 in experiment [3], 80 in [7] and 92 in [16]. The T/C with Mus musculus [5] worked out at 2%; in [9] it was 175%.
